Measured values published in ChEMBL document CHEMBL1153361, “Synthesis and in vitro characterization of radioiodinatable benzodiazepines selective for type 1 and type 2 cholecystokinin receptors” (J Med Chem, 2009).
The source made the active and inactive calls. The calls are words filed in the database; no cut-off is given here.

Assays:
[1] = target: T1, Cholecystokinin receptor type A (Homo sapiens, UniProt P32238); assay: Binding affinity to human CCK1 receptor expressed in CHO cell membrane by saturation binding assay; format: cell membranes
T1 sequence (P32238 whole entry): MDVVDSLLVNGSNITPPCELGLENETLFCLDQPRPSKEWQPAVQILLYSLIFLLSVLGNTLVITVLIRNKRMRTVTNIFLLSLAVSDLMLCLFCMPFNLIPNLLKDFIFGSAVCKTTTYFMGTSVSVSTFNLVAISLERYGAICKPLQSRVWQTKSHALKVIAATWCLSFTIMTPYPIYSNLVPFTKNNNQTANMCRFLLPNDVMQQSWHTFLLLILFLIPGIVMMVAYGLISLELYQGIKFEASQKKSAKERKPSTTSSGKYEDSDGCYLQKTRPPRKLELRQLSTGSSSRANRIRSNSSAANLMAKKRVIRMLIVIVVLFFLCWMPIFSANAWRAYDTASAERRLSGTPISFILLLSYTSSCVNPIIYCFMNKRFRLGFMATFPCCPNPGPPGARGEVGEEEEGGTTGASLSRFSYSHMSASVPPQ
Summary of the method: (§1)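 Membranes (5–10 µg protein) from CHO cells stably expressing human CCK1 or CCK2 receptor, incubated with increasing radioligand in KRH pH 7.4 with 0.2% BSA and 0.01% soybean trypsin inhibitor, 1 h at room temperature. Nonspecific binding taken with 1 µM cold homolog. Filtration, gamma counting. Kd and Bmax fitted in LIGAND.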

[2] = target: T2, Gastrin/cholecystokinin type B receptor (Homo sapiens, UniProt P32239); assay: (§2) Displacement of [125I](R)-1-(3-iodophenyl)-3-(1-methyl-2-oxo-5-phenyl-2,3-dihydro-1Hbenzo[e][1,4]diazepin-3-yl)urea from human CCK2 receptor expressed in CHO cells by gamma spectrometry; format: cell-based
T2 sequence (P32239 whole entry): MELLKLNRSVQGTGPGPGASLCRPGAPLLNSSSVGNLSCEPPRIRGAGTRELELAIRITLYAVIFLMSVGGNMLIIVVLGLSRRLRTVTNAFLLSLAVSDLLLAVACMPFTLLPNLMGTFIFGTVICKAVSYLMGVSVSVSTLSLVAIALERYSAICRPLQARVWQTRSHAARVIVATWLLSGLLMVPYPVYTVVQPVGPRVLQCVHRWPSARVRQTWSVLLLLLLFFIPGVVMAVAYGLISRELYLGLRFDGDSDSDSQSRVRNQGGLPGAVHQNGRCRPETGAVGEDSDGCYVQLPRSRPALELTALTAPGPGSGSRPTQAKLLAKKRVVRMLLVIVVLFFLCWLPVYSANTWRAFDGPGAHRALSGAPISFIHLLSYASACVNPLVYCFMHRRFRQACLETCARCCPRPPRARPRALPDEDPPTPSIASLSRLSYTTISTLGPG
Summary of the method: (§3)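 Homologous competition in membranes (5–10 µg protein) from CHO cells expressing human receptor. 10 pM radioligand (about 20,000 cpm) plus cold ligand 0–1 µM in KRH with 0.2% BSA and 0.01% soybean trypsin inhibitor, 1 h at room temperature. Filtration, gamma counting. Ki fitted by LIGAND nonlinear least squares. Duplicate/triplicate, ≥3 independent experiments.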

[3] = target: T1, Cholecystokinin receptor type A; assay: biochemical
[4] = target: T2, Gastrin/cholecystokinin type B receptor; assay: Binding affinity to human CCK2 receptor expressed in CHO cell membrane by saturation binding assay; format: cell membranes; summary of the method: as §1
[5] = target: T3, Gastrin/cholecystokinin type B receptor (Homo sapiens) (UniProt P32239); assay: as §2; format: cell-based; settings: tested as the 125I-labelled form; summary of the method: as §3
T3 sequence (whole entry): T2 sequence (P32239 whole entry)

[6] = target: T3, Gastrin/cholecystokinin type B receptor (Homo sapiens); assay: Agonist activity at human CCK2 receptor expressed in CHO cells assessed as stimulation of intracellular calcium response; format: functional, cell-based
Summary of the method: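 CHO cells stably expressing human receptor, detached non-enzymatically, loaded with 5 μM Fura-2 AM for 30 min at 37 °C in serum-free Ham's F12. About 2 million cells per measurement were stimulated with test ligand (10 pM to 10 μM) at 37 °C. Fluorescence was read with excitation at 340/380 nm and emission at 520 nm over 300 s. Three independent experiments.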

[7] = target: T3, Gastrin/cholecystokinin type B receptor (Homo sapiens); assay: Antagonist activity at human CCK2 receptor expressed in CHO cells assessed as inhibition of CCK8-stimulated intracellular calcium response preincubated for 100 seconds before CCK8 challenge; format: functional, cell-based
Summary of the method: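 Fura-2 AM-loaded (5 μM, 30 min, 37 °C) CHO cells stably expressing human receptor, about 2 million per measurement. Cells were pre-incubated 100 s with increasing ligand concentrations, then stimulated with CCK-8 (final 10^-9 M) at 37 °C. Ratiometric read-out with excitation at 340/380 nm and emission at 520 nm, collected over 300 s. Means of 3 independent experiments.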

[8] = target: T3, Gastrin/cholecystokinin type B receptor (Homo sapiens); assay: Binding affinity to CCK2 receptor in human gastrointestinal stromal tumor in presence of (R)-1-(3-iodophenyl)-3-(1-methyl-2-oxo-5-phenyl-2,3-dihydro-1Hbenzo[e][1,4]diazepin-3-yl)urea; settings: tested as the 125I-labelled form
[9] = target: T3, Gastrin/cholecystokinin type B receptor (Homo sapiens); assay: Binding affinity to CCK2 receptor in human gastrointestinal stromal tumor in presence of CCK8; settings: tested as the 125I-labelled form
[10] = target: T3, Gastrin/cholecystokinin type B receptor (Homo sapiens); assay: Binding affinity to CCK2 receptor in human gastrointestinal stromal tumor in presence of CCK1 antagonist L364718; settings: tested as the 125I-labelled form
[11] = target: T3, Gastrin/cholecystokinin type B receptor (Homo sapiens); assay: Induction of receptor internalization in YFP-tagged human CCK2 receptor expressed in CHO cells at 100 nM after 90 mins; format: cell-based
Summary of the method: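 CHO cells stably expressing YFP-tagged receptor, grown ≥48 h on coverslips, bound with 100 nM ligand at 4 °C for 90 min in PBS with 0.08 mM CaCl2 and 0.1 mM MgCl2. After washing, cells were warmed to 37 °C for varying times, fixed in 2% paraformaldehyde, and imaged by confocal microscopy for surface versus internal YFP (ex 488, em >505 nm).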

[12] = target: T3, Gastrin/cholecystokinin type B receptor (Homo sapiens); assay: Displacement of [125I]CCK from CCK2 receptor in human medullary thyroid carcinoma assessed as binding density per mg of tissue by autoradiography; settings: tested as the 125I-labelled form
[13] = target: T3, Gastrin/cholecystokinin type B receptor (Homo sapiens); assay: Displacement of [125I]CCK from CCK2 receptor in human muscular layer of gall bladder assessed as binding density per mg of tissue by autoradiography; format: tissue-based; settings: tested as the 125I-labelled form

SMILES	Ki [2]	Ki [3]	Activity [5]	Activity [6]	Activity [7]	other results
CN1C(=O)[C@@H](NC(=O)Nc2cccc([125I])c2)N=C(c2ccccc2)c2ccccc21	1 nM	174 nM	–	–	–	Kd [1]: 1.15 nM
CN1C(=O)[C@H](NC(=O)Nc2cccc([125I])c2)N=C(c2ccccc2)c2ccccc21	537 nM	3.72 nM	–	–	–	Kd [4]: 2.95 nM
CN1C(=O)[C@@H](NC(=O)Nc2cccc(I)c2)N=C(c2ccccc2)c2ccccc21	–	–	Dose-dependent effect	inactive	Dose-dependent effect	–
CN1C(=O)[C@H](NC(=O)Nc2cccc(I)c2)N=C(c2ccccc2)c2ccccc21	–	–	Dose-dependent effect	inactive	Dose-dependent effect	Activity [8]: inactive; Activity [9]: inactive; Activity [10]: inactive; Activity [11]: Active; Activity (disintegrations/minute) [12]: 602; Activity (disintegrations/minute) [13]: 970
